Results published in ChEMBL document CHEMBL5029150, “Controlling Intramolecular Interactions in the Design of Selective, High-Affinity Ligands for the CREBBP Bromodomain” (J Med Chem, 2021).
Activity calls are given as the source filed them.

Assays:
Details in all cases: dose microM <=1
[1] = target: Bromodomain-containing protein 4 (Homo sapiens, UniProt O60885); experiment: Binding affinity to human BRD4 bromodomain 1 assessed as dissociation constant up to 1 uM by BROMOscan assay
In short: (§1)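 BROMOscan competition binding panel of 12 phylogenetically diverse bromodomains, including the CREBBP and EP300 bromodomains.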

[2] = target: Transcription initiation factor TFIID subunit 1 (Homo sapiens) (UniProt P21675); experiment: Binding affinity to human TAF1 bromo domain 2 assessed as dissociation constant up to 1 uM by BROMOscan assay; in short: as §1
Chain of Transcription initiation factor TFIID subunit 1 (Homo sapiens) (P21675 whole entry, the tested form may be a part): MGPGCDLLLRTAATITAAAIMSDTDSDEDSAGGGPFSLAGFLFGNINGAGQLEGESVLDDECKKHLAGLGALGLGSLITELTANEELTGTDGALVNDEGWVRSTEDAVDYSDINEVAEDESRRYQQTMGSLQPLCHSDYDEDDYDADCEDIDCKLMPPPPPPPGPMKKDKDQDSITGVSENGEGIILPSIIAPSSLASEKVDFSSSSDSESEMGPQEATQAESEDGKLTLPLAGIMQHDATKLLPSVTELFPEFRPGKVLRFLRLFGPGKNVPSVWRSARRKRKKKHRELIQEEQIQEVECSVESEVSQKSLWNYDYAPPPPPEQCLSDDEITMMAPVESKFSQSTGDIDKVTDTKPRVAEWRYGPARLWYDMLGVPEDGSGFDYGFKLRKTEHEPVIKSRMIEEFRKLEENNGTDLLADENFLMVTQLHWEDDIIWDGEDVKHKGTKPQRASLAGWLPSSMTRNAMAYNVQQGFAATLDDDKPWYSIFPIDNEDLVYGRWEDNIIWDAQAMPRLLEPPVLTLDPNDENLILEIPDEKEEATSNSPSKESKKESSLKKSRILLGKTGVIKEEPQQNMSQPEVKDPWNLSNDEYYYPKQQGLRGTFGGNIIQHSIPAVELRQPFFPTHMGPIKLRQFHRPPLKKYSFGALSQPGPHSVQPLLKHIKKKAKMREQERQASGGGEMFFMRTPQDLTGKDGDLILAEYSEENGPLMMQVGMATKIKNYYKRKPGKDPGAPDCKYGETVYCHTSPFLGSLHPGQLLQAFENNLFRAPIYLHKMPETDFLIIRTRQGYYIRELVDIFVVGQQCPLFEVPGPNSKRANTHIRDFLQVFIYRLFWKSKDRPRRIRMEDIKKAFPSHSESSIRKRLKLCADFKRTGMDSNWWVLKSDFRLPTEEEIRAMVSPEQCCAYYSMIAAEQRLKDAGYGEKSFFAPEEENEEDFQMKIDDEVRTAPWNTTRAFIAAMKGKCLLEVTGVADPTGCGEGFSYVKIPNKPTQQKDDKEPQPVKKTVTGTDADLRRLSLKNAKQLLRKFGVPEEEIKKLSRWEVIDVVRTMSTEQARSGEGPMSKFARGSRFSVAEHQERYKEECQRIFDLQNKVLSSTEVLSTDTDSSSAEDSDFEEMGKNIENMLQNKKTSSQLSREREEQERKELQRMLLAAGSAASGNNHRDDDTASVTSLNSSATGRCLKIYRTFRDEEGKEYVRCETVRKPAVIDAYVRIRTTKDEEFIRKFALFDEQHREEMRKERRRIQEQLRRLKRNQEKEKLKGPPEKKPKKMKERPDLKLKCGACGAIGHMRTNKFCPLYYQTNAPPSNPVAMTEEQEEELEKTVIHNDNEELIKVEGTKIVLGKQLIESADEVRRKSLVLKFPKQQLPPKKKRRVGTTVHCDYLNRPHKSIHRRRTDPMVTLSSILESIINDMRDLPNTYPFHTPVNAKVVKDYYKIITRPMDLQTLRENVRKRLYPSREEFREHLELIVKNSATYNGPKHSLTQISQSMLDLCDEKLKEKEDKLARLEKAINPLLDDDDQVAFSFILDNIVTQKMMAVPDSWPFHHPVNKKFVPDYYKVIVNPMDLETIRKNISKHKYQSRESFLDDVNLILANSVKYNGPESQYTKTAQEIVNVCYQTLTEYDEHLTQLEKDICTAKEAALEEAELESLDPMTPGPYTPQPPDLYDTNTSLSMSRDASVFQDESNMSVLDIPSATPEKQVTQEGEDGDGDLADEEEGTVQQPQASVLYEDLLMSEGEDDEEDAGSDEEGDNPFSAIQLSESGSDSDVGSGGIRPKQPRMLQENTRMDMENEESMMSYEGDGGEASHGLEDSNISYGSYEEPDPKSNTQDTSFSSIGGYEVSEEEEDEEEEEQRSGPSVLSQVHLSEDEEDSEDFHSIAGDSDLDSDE

[3] = target: SWI/SNF-related matrix-associated actin-dependent regulator of chromatin subfamily A member 4 (Homo sapiens) (UniProt P51532); experiment: Binding affinity to human SMARCA4 assessed as dissociation constant up to 1 uM by BROMOscan assay; in short: as §1
Chain of SWI/SNF-related matrix-associated actin-dependent regulator of chromatin subfamily A member 4 (Homo sapiens) (P51532 whole entry): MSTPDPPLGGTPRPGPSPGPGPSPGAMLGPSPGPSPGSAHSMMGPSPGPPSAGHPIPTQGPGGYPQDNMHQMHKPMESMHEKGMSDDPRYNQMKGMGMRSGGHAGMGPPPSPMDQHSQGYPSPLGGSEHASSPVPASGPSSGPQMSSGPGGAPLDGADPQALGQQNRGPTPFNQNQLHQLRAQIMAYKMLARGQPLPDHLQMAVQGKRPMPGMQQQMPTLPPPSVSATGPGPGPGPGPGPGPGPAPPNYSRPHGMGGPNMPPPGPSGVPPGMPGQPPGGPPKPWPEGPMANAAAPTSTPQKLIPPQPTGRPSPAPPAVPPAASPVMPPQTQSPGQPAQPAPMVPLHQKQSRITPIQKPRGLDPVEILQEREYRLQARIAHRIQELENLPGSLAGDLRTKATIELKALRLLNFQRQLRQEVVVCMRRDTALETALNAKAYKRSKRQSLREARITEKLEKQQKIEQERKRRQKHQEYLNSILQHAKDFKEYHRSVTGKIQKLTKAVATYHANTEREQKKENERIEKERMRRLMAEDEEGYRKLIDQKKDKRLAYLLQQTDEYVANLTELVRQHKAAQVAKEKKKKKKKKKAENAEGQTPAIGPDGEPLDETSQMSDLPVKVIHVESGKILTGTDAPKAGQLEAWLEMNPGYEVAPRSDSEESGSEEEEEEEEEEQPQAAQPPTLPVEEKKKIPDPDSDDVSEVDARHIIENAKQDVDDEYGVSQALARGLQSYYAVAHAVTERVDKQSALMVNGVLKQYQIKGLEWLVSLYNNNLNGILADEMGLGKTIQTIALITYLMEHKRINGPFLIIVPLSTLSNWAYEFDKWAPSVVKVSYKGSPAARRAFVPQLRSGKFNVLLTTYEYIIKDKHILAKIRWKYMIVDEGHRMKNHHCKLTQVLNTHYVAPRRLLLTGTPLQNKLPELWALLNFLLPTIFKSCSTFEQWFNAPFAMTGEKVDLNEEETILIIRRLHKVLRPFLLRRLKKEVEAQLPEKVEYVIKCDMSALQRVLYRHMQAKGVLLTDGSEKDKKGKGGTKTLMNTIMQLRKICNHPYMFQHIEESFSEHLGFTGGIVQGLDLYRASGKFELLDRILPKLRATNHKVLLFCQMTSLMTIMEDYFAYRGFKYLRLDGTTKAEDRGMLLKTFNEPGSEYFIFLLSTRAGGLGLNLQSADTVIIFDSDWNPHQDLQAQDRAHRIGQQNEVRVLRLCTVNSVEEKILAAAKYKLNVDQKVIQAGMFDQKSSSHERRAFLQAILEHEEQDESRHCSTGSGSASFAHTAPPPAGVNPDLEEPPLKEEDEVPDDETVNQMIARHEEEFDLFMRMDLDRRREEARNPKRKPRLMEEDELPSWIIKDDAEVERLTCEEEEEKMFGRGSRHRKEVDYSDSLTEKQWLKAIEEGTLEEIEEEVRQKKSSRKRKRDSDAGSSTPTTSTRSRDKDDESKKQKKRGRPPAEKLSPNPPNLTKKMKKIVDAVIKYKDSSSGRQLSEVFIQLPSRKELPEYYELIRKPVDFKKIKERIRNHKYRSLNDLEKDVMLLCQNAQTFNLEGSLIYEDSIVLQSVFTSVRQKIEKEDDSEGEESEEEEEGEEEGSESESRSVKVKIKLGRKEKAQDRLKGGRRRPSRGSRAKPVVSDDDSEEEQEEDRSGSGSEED

[4] = target: T1, Peregrin (Homo sapiens) (UniProt P55201); experiment: Binding affinity to human BRPF1 assessed as dissociation constant up to 1 uM by BROMOscan assay; in short: as §1
T1 sequence (whole entry): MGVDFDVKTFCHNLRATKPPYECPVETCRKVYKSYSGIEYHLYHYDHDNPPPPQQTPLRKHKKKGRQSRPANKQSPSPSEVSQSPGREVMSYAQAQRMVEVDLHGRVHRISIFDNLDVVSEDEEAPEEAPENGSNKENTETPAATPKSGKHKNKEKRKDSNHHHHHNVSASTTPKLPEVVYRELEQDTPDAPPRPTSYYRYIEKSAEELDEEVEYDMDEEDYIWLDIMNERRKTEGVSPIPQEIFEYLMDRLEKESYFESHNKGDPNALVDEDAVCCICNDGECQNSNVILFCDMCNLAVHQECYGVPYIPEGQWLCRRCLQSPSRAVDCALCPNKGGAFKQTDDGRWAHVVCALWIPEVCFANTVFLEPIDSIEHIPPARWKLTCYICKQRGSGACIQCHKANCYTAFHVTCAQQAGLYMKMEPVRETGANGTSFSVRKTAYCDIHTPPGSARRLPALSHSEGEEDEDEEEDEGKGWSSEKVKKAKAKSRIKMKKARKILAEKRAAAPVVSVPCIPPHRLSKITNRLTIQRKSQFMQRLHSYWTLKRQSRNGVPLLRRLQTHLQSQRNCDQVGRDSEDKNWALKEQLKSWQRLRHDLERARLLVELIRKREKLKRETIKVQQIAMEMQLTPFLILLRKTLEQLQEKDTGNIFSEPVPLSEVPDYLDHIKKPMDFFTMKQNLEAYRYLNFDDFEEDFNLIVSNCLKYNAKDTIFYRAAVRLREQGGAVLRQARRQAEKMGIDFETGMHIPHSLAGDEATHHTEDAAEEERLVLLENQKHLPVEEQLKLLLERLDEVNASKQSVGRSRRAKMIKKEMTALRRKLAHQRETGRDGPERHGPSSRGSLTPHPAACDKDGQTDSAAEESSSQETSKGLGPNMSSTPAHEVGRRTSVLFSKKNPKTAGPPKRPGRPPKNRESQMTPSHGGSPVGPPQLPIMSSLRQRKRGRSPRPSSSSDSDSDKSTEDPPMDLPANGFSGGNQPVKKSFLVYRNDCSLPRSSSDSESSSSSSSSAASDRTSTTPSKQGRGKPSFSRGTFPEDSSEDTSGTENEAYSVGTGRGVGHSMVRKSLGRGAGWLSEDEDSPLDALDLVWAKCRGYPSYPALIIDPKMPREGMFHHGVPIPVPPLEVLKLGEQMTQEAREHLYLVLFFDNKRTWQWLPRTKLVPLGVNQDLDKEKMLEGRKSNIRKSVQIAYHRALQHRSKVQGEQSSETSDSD

[5] = target: T2, ATPase family AAA domain-containing protein 2B (Homo sapiens) (UniProt Q9ULI0); experiment: Binding affinity to human ATAD2B assessed as dissociation constant up to 1 uM by BROMOscan assay; in short: as §1
T2 sequence (whole entry): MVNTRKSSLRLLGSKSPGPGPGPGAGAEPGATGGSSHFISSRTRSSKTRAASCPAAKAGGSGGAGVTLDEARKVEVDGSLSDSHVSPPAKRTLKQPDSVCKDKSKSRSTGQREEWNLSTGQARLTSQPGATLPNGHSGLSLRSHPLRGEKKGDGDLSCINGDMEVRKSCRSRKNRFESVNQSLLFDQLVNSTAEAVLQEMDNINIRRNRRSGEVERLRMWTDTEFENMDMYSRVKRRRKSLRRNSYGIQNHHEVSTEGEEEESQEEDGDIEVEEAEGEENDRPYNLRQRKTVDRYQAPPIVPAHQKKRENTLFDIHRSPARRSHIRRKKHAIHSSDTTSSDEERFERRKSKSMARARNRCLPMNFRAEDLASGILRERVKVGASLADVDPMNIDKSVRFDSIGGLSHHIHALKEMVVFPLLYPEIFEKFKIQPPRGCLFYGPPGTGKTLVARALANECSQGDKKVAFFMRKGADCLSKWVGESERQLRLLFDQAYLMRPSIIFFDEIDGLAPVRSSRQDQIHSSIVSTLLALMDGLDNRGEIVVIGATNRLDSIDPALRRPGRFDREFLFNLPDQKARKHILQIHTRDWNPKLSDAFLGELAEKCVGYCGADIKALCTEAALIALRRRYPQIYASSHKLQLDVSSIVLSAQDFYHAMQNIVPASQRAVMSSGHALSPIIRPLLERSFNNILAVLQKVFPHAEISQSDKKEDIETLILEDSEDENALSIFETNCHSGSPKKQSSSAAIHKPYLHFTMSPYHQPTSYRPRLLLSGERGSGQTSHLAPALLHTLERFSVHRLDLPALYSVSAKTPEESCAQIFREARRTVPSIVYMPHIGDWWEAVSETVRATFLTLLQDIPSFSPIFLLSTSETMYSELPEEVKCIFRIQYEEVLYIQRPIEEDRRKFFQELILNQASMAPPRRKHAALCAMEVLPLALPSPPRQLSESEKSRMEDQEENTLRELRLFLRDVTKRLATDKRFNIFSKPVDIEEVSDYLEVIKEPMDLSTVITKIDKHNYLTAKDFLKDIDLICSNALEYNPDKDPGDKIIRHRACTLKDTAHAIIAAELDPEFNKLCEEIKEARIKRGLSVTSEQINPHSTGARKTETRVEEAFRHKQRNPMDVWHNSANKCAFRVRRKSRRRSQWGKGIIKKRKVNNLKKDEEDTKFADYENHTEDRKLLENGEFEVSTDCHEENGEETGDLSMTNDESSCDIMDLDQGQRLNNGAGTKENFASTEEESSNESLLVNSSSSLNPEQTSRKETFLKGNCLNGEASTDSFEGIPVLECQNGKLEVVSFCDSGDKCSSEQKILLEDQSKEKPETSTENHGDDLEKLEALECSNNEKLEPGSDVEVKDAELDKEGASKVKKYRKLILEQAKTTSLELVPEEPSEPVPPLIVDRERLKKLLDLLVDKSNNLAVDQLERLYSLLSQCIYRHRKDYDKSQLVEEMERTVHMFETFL

Measured: Activity

COc1ccc2c(c1)N(CCC/C=C/c1cccc3c1N[C@H](C)CC(=O)N3)CCC2
inactive: [1] | [2] | [3] | [4] | [5]

COc1ccc2c(c1)N(CCC/C=C/c1cccc3c1N[C@@H](C)CC(=O)N3)CCC2
inactive: [1] | [2] | [3] | [4] | [5]
